TRPC4 PAM = allosteric potentiators of mouse TRPC4 channel. hit rate 0.42% among 310,000. AID 2227. HEK293 TRPC4beta/mu-opioid, DAMGO EC20, Fluo-4 Ca2+ flux; active compounds read high. B-score at 10 µM. Q9QUQ5;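 active means B-score of calcium response area above 5 SD of library B-scores, with initial fluorescence ratio within 5 SD of library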
Target sequence (Q9QUQ5 whole entry, looked up): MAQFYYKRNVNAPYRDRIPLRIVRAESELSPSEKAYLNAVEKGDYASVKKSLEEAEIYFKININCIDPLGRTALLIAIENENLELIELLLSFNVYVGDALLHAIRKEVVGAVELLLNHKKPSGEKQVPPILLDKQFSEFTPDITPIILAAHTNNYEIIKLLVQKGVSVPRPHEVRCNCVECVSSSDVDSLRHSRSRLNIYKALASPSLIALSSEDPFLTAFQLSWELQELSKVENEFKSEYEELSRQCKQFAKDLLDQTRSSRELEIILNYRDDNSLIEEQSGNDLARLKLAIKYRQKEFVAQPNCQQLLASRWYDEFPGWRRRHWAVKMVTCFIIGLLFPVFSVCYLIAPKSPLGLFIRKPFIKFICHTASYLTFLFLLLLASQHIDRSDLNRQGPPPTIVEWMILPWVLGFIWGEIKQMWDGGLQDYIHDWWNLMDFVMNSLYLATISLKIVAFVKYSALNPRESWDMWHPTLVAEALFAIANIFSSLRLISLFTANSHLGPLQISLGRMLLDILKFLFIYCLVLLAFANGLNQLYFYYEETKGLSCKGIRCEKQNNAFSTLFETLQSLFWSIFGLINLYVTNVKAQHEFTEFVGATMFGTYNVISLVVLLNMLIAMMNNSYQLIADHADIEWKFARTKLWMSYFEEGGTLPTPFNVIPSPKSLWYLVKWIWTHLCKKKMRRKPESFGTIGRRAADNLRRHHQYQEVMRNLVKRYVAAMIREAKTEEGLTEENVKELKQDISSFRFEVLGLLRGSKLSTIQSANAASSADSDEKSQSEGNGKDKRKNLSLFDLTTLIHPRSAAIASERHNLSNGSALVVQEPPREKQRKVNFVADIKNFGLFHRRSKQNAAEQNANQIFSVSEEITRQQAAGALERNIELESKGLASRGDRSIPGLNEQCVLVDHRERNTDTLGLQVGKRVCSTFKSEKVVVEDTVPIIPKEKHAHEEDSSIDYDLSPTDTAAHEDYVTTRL
TRPC4 inh = TRPC4 (mouse) channel inhibition; B-score at 10 µM; HEK293 TRPC4beta/mu-opioid, DAMGO-evoked Fluo4 calcium flux; active compounds read low; hit rate 0.39% among 300,000; Q9QUQ5; AID 2247;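 active means B-score over 3 SD under the library average, no early fluorescence shift, positive overall ratio signal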
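Assay system: HEK293 cells with stable TRPC4beta plus mu-opioid receptor expression. Dosing: single dose. Measured by: Fluo4 Ca2+ flux fluorescence. Also added: DAMGO in two steps, submaximal then maximal. Read-out: B score from integrated Fluo4 fluorescence ratio.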
TRPC4 act = opens the mouse TRPC4 cation channel | HEK293 TRPC4beta/mu-opioid, Fluo4 calcium fluorescence; active compounds read high | B-score at 10 µM | hit rate 0.49% among 310,000 | AID 2237;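 active means B-score above 5 SD of library B-scores, and initial fluorescence ratio not above library mean plus 5 SD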;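 further: positive B-score marks a calcium rise read as TRPC4 activation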
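Assay system: HEK293 cells stably co-expressing mouse TRPC4beta and mu-opioid receptor / Timing: Fluo4 dye loading 45 min at room temperature, 110 s recording / Signal: Fluo4 calcium-sensitive dye fluorescence, kinetic, 1 Hz baseline / Read-out: integrated baseline-normalised fluorescence ratio, converted to per-well B score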
TRPC6 inh = mouse TRPC6 channel inhibition. HEK293-TRPC6, membrane potential dye, ACh-evoked depolarization; active compounds read low. B-score at 10 µM. hit rate 1.1% among 310,000;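 active means B-score under library mean minus 3 SD, initial fluorescence not abnormally high, positive integrated signal ratio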;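 further: B-score derived from integrated fluorescence ratio over the kinetic read; more negative B-score means stronger inhibition of depolarization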
TRPC6 act = mouse TRPC6 channel activation | Q61143 | HEK293-TRPC6 membrane potential dye fluorescence; active compounds read high | B-score at 10 µM | hit rate 0.13% among 310,000;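 active means B-score of the integrated fluorescence ratio above library mean plus 3 SD, and starting fluorescence ratio within library mean plus 5 SD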;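 further: higher score means more depolarization so channel activation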
TRPC4 spec 2 = second check of whether TRPC6 inhibitors also affect mouse TRPC4; hit rate 42% among 920; shares compounds with TRPC6 inh; inhibition, % at 10 µM; HEK293 TRPC4/MOR, membrane potential dye fluorescence; channel activated by saturating DAMGO dose; AID 2776;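 active means compounds whose fluorescence signal differed from control wells by over 3 SD, either direction, in both duplicate plates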
TRPC4 spec = mouse TRPC4 off-target activity of TRPC6 inhibitors. shares compounds with TRPC6 inh. HEK293 TRPC4/mu-opioid, membrane potential fluorescence. activity change, negative = inhibition, % at 10 µM. hit rate 61% among 920. AID 2777;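 active means rise or fall in signal beyond 3 SD of buffer-only wells in both replicate plates, either sign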;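 further: integrated kinetic ratio of fluorescence range over baseline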
HEK293 MPD ctr 2-1 = parental HEK293 nonspecific activity of TRPC6 inhibitors, second screen; parental HEK293 membrane potential dye fluorescence; maximal acetylcholine challenge after compound addition; shares compounds with TRPC6 inh; hit rate 31% among 920; signal change vs control, % at 10 µM; AID 2779;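 active means membrane potential signal moving either way by over 3 SD of the maximum-effect control, in both duplicate plates, meaning non-specific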
HEK293 MPD ctr-1 = parental HEK293 nonspecific activity of TRPC6 inhibitors | shares compounds with TRPC6 inh | parental HEK293 membrane potential dye fluorescence | membrane potential signal change, % at 10 µM | hit rate 60% among 920 | AID 2780;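 active means membrane potential signal shifting up or down by more than 3 SD of buffer-only wells, on both duplicate plates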
HEK293 MPD ctr-2 = checks TRPC6 modulator effects in parental HEK293 cells | shares compounds with TRPC6 inh | membrane potential dye fluorescence | membrane potential signal change, % at 10 µM | hit rate 51% among 2,400;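 active means membrane potential signal moves up or down beyond 5 SD from buffer-only wells, on both duplicate plates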
HEK293 MPD ctr 2-2 = second counter-screen for TRPC6 modulators: effect in parental HEK293 cells. shares compounds with TRPC6 inh. membrane potential dye fluorescence; after compound, maximal acetylcholine stimulation. inhibition, % at 10 µM. hit rate 14% among 2,400. AID 488926;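 active means membrane potential signal drops by more than 5 SD from the mean control signal, in both duplicate plates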
TRPC4/MOR mod = mouse TRPC4 off-target activity of TRPC6 modulators; shares compounds with TRPC6 inh; HEK293 TRPC4/mu-opioid, membrane potential fluorescence; percent change from control (negative = decrease, positive = increase), % at 10 µM; hit rate 69% among 2,400; AID 488927;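 active means membrane potential signal moved up or down beyond 5 SD of buffer control wells, in both duplicate plates, actives on both sides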
TRPC4/MOR inh 2 = mouse TRPC4 off-target activity of TRPC6 modulators, second screen; hit rate 55% among 2,400; HEK293 TRPC4/mu-opioid, membrane potential dye fluorescence; stimulated with maximal-effect DAMGO; shares compounds with TRPC6 inh; inhibition, % at 10 µM; AID 488928;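 active means drop in membrane potential signal beyond 5 SD of the control wells in both duplicate plates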;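 further: TRPC4 counter screen for TRPC6 hits run under conditions tuned for TRPC6 not TRPC4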
TRPC6 block conf = confirmation of mouse TRPC6 inhibitors; shares compounds with TRPC6 inh; HEK293-TRPC6, membrane potential dye, ACh-evoked depolarization; inhibition, % at 10 µM; hit rate 43% among 3,300;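 active means fluorescence ratio falls more than 5 SD below the full-stimulation control mean, in both duplicate runs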;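 further: integrated fluorescence ratio of peak minus minimum over baseline after agonist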
TRPC6 act confirm = mouse TRPC6 activator confirmation; shares compounds with TRPC6 inh; HEK293-TRPC6 membrane potential dye fluorescence, FDSS; activation, % at 10 µM; hit rate 11% among 2,800; AID 488961;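 active means ratio signal rise beyond 5 SD above unstimulated control wells' mean, seen in both duplicate runs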
Hits are given with their value. Hits are enriched below; roughly 2.3% of the tested compounds scored in any of these assays.

For CCN1C(=S)SC(=O)C1=C1C=C(C)N(CCO)C(C)=C1 the results were TRPC4 PAM inactive, TRPC4 inh inactive, TRPC4 act 47, TRPC6 inh inactive, TRPC6 act 40, HEK293 MPD ctr-2 812%, HEK293 MPD ctr 2-2 159%, TRPC4/MOR mod 134%, TRPC4/MOR inh 2 inactive and TRPC6 act confirm 458%.
COc1ccc(C[C@H]2CN3C(=NC[C@@H]3Cc3ccc(O)cc3)N2C[C@H](C)NC(=O)c2ccc(C)c(Br)c2)cc1 was read as TRPC4 PAM inactive, TRPC4 inh inactive, TRPC4 act inactive, TRPC6 inh inactive and TRPC6 act inactive.
Screening O=C(NC(Nc1ncc(S(=O)(=O)c2ccc([N+](=O)[O-])cc2)s1)(C(F)(F)F)C(F)(F)F)c1ccc(Cl)cc1 returned TRPC4 PAM inactive, TRPC4 inh inactive, TRPC4 act inactive, TRPC6 inh -8.2, TRPC6 act inactive, TRPC4 spec 2 65%, TRPC4 spec 9.8%, HEK293 MPD ctr 2-1 inactive, HEK293 MPD ctr-1 5.0%, TRPC6 block conf 68% and TRPC6 act confirm inactive.
For O=C(Cn1[nH]c(=O)c2ccccc2c1=O)OCC(=O)N1CCCc2ccccc21 the results were TRPC4 PAM inactive, TRPC4 inh inactive, TRPC4 act inactive, TRPC6 inh inactive and TRPC6 act inactive.
CN1CCCC(OC(=O)c2ccc(C#N)cc2)C1 (stereo not given) was read as TRPC4 PAM inactive, TRPC4 inh inactive, TRPC4 act inactive, TRPC6 inh inactive and TRPC6 act inactive.
CCn1cc(Br)c(C(=O)NCc2ccco2)n1 was read as TRPC4 PAM inactive, TRPC4 inh inactive, TRPC4 act inactive, TRPC6 inh -5.82, TRPC6 act inactive, HEK293 MPD ctr-2 inactive, HEK293 MPD ctr 2-2 inactive, TRPC4/MOR mod inactive, TRPC4/MOR inh 2 inactive, TRPC6 block conf inactive and TRPC6 act confirm inactive.
For O=[N+]([O-])c1ccc(-c2csc(N3CCc4ccccc4C3)n2)cc1 the results were TRPC4 PAM inactive, TRPC4 inh inactive, TRPC4 act inactive, TRPC6 inh inactive and TRPC6 act inactive.
O=C1/C(=C\c2ccc(C(F)(F)F)cc2)CSc2sccc21 was read as TRPC4 PAM inactive, TRPC4 inh inactive, TRPC4 act inactive, TRPC6 inh -4.98, TRPC6 act inactive, HEK293 MPD ctr-2 inactive, HEK293 MPD ctr 2-2 inactive, TRPC4/MOR mod 8.5%, TRPC4/MOR inh 2 inactive, TRPC6 block conf inactive and TRPC6 act confirm inactive.
For CCN(CC)CCN(C(=O)C1=COCCO1)c1nc2c(OC)ccc(OC)c2s1 the results were TRPC4 PAM inactive, TRPC4 inh inactive, TRPC4 act inactive, TRPC6 inh -5.41, TRPC6 act inactive, HEK293 MPD ctr-2 -104.0%, HEK293 MPD ctr 2-2 inactive, TRPC4/MOR mod -26.0%, TRPC4/MOR inh 2 69.0%, TRPC6 block conf inactive and TRPC6 act confirm inactive.
For CCOC(=O)C1(CCOc2ccccc2)CCN(Cc2ccncc2)CC1 the results were TRPC4 PAM inactive, TRPC4 inh inactive, TRPC4 act inactive, TRPC6 inh inactive and TRPC6 act inactive.
COc1ccc(C2(C)NC(=O)N(CC3CCCCC3)C2=O)cc1 (stereo not given) was read as TRPC4 PAM inactive, TRPC4 inh inactive, TRPC4 act inactive, TRPC6 inh inactive and TRPC6 act inactive.
Screening COc1ccccc1C(=O)NCC1CCN(c2ccc(S(=O)(=O)N3CCOCC3)cc2)CC1 returned TRPC4 PAM inactive, TRPC4 inh inactive, TRPC4 act inactive, TRPC6 inh -6.9, TRPC6 act inactive, TRPC4 spec 2 inactive, TRPC4 spec 8.9%, HEK293 MPD ctr 2-1 10%, HEK293 MPD ctr-1 5.1%, TRPC6 block conf 55% and TRPC6 act confirm inactive.
Cc1nn(C)cc1C(C(=O)NC1CCCCC1)N(C(=O)Cc1cccs1)c1ccc(F)cc1 (stereo not given) was read as TRPC4 PAM inactive, TRPC4 inh inactive, TRPC4 act inactive, TRPC6 inh inactive and TRPC6 act inactive.
Screening CN1CCN(/N=C/c2ccc(N(c3ccccc3)c3ccccc3)cc2)CC1 returned TRPC4 PAM inactive, TRPC4 inh inactive, TRPC4 act inactive, TRPC6 inh inactive and TRPC6 act inactive.
Screening c1ccc2c(c1)CCN(c1ncnc3c1[nH]c1ccccc13)C2 returned TRPC4 PAM inactive, TRPC4 inh inactive, TRPC4 act 86, TRPC6 inh -5.7, TRPC6 act inactive, HEK293 MPD ctr-2 inactive, HEK293 MPD ctr 2-2 inactive, TRPC4/MOR mod inactive, TRPC4/MOR inh 2 63%, TRPC6 block conf inactive and TRPC6 act confirm inactive.
`O=S(=O)(NC(=S)c1ccccc1)c1ccc(F)cc1` gave TRPC4 PAM inactive, TRPC4 inh inactive, TRPC4 act inactive, TRPC6 inh inactive and TRPC6 act inactive.
CCOC(=O)/C(=C/C=C1\Sc2cc(C)c(C)cc2N1CC)C(C)=O was read as TRPC4 PAM inactive, TRPC4 inh inactive, TRPC4 act inactive, TRPC6 inh -5.02, TRPC6 act inactive, HEK293 MPD ctr-2 active, HEK293 MPD ctr 2-2 active, TRPC4/MOR mod 281.5%, TRPC4/MOR inh 2 52.0% and TRPC6 block conf inactive.
Screening COc1ccc(Nc2ccc3c(c2)=NC2(CCCCC2)[N+]=3[O-])cc1 returned TRPC4 PAM inactive, TRPC4 inh inactive, TRPC4 act inactive, TRPC6 inh inactive and TRPC6 act inactive.
